Measured values taken from ChEMBL document CHEMBL1149397, “Trace amine-associated receptor agonists: synthesis and evaluation of thyronamines and related analogues” (J Med Chem, 2006).
The source made the active and inactive calls. No cut-off for these calls is given here.

Assays:
[1] = molecular target: Trace amine-associated receptor 1 (Rattus norvegicus, UniProt Q923Y9); experiment: Activity at rat TAAR1 by measuring cAMP accumulation in HEK293 cells; type: functional, cell-based
Procedure, shortened: (§1)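 HEK293 cells stably transfected with rat or mouse TAAR1, harvested and preincubated in Krebs-Ringer-HEPES with 200 µM IBMX. Then 1 h at 37 °C in KRH with 100 µM IBMX plus test compound, forskolin (10 µM) or DMSO vehicle. cAMP was measured by [³H]cAMP competitive binding after boiling, as % of forskolin control. EC₅₀ came from concentration-response curves, triplicate runs, averaged over experiments.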

[2] = molecular target: Trace amine-associated receptor 1 (Mus musculus, UniProt Q923Y8); experiment: Activity at mouse TAAR1 by measuring cAMP accumulation in HEK293 cells; type: functional, cell-based; procedure, shortened: as §1
[3] = tested on: Mus musculus; experiment: Hypothermia induction in C57BL/6J mice at 50 mg/kg, ip; type: functional, organism-based; set-up: dose 50 mg/kg
Procedure, shortened: (§2)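 Male C57BL/6J mice, about 7-10 weeks old, dosed i.p. at 2, 10, 25 or 50 mg/kg. Vehicle was 100% DMSO, or 60-65% DMSO in saline for some compounds. Rectal temperature was taken before dosing and at 30, 60, 120, 180, 240 and 1440 min, with room at 19-21 °C. Groups were 2-4 mice, analysed by two-way ANOVA with Bonferroni post hoc tests (P < 0.05).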

[4] = tested on: Mus musculus; experiment: Efficacy for hypothermia induction in ip dosed C57BL/6J mice; type: functional; procedure, shortened: as §2

Sequence of Trace amine-associated receptor 1 (Rattus norvegicus, UniProt Q923Y9) (Q923Y9 whole entry): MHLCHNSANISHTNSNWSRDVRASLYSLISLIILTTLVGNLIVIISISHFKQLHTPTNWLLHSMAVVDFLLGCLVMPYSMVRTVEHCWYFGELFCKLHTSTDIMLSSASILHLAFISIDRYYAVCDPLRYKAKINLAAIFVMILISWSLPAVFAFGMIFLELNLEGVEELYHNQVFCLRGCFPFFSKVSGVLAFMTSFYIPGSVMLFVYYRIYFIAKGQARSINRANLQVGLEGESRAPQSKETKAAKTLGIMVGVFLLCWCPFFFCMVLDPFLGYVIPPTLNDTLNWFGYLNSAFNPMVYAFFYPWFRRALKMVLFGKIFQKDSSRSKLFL
Sequence of Trace amine-associated receptor 1 (Mus musculus, UniProt Q923Y8) (Q923Y8 whole entry): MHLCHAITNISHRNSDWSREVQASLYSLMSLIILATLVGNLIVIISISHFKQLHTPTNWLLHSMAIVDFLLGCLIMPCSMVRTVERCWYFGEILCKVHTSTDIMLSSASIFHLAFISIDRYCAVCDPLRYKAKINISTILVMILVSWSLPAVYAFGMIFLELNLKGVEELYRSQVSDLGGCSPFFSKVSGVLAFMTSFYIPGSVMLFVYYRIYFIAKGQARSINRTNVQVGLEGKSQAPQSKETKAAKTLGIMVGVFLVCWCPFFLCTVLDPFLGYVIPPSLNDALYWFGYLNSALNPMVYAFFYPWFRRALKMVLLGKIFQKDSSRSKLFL

For `NCCc1ccc(OCc2c(F)c(F)c(F)c(F)c2F)cc1`, the EC50 [1] was > 1000 nM and the EC50 [2] was > 1000 nM.

In the case of `NCCc1ccc(OCCCCc2ccccc2)cc1`, the EC50 [1] is reported as 43 nM and the EC50 [2] is reported as 80 nM.

With `Cc1cc(CCN)ccc1Oc1ccc(O)cc1` the EC50 [1] was 33 nM, the EC50 [2] was 116 nM and the Activity [3] was “Active”.

For `CNCCc1ccc(Oc2ccc(F)cc2)c(I)c1`, the EC50 [1] was 2.7 nM, the EC50 [2] was 32.5 nM and the Activity [3] was “Active”.

With `NCCc1ccc(Oc2ccc(O)c(I)c2)cc1` the EC50 [1] was 800 nM and the EC50 [2] was > 1000 nM.

Compound `COc1cccc(COc2ccc(CCN)cc2)c1` has an EC50 [1] of 141 nM and an EC50 [2] of 194 nM.

Work on `NCCc1ccc(OCc2ccc(C(F)(F)F)cc2)cc1` yielded an EC50 [1] of 55 nM and an EC50 [2] of 20.2 nM.

For `NCCc1ccc(OCc2ccc(F)cc2)cc1`, the EC50 [1] was 72 nM and the EC50 [2] was 38.5 nM.

For `NCCc1ccc(Oc2cc(I)c(O)c(I)c2)cc1`, the EC50 [1] was > 1000 nM and the EC50 [2] was > 1000 nM.

For `CNCCc1ccc(OCc2ccccc2)c(I)c1`, the EC50 [1] was 68 nM and the EC50 [2] was 106 nM.

In the case of `CCNCCc1ccc(OCc2ccccc2)cc1`, the EC50 [1] is reported as > 1000 nM and the EC50 [2] is reported as 71 nM.

In the case of `CNCCc1ccc(OCc2ccc(C(F)(F)F)cc2)cc1`, the EC50 [1] is reported as 61 nM, the EC50 [2] is reported as 12 nM and the Activity [3] is reported as “Active”.

In the case of `CN(C)CCc1ccc(OCc2ccccc2)cc1`, the EC50 [1] is reported as > 1000 nM and the EC50 [2] is reported as 192 nM.

`c1ccc(CNCCc2ccc(OCc3ccccc3)cc2)cc1` was tested, and the EC50 [1] was > 1000 nM and the EC50 [2] was > 1000 nM.

For `CNCCc1ccc(Oc2ccc(C(F)(F)F)cc2)c(I)c1`, the EC50 [1] was > 1000 nM and the EC50 [2] was > 1000 nM.

`NCCc1ccc(OCCCc2ccccc2)cc1` gave an EC50 [1] of 89 nM and an EC50 [2] of 102 nM.

`CNCCc1ccc(Oc2ccc(OC)cc2)c(I)c1` was tested, and the EC50 [1] was 107 nM and the EC50 [2] was > 1000 nM.

`OCCc1ccc(Oc2ccc(O)cc2)c(I)c1` was tested, and the EC50 [1] was > 1000 nM and the EC50 [2] was > 1000 nM.

With `CCCNCCc1ccc(OCc2ccccc2)cc1` the EC50 [1] was > 1000 nM and the EC50 [2] was > 1000 nM.

Work on `NCCc1ccc(OCc2ccccc2)c(I)c1` yielded an EC50 [1] of 77 nM and an EC50 [2] of 221 nM.

In the case of `NCCc1ccc(OCCc2ccccc2)cc1`, the EC50 [1] is reported as 203 nM and the EC50 [2] is reported as 207 nM.

`CNCCc1ccc(Oc2ccc(O)cc2)c(I)c1` was tested, and the EC50 [1] was 18 nM and the EC50 [2] was 221 nM.

`NCCc1cc(I)c(Oc2ccc(O)cc2)c(I)c1` showed an EC50 [2] of 371 nM.

Compound `CNCCc1ccc(OCc2ccccc2)cc1` has an EC50 [1] of 119 nM and an EC50 [2] of 54 nM.

For `NCCc1cc(I)c(Oc2cc(I)c(O)c(I)c2)c(I)c1`, the EC50 [2] was > 1000 nM.

`NCCc1ccc(Oc2ccc(O)c(I)c2)c(I)c1` was tested, and the EC50 [2] was 1000 nM.

In the case of `NCCc1ccc(OCC(=O)c2ccccc2)cc1`, the EC50 [1] is reported as 309 nM and the EC50 [2] is reported as 83 nM.

With `NCCc1cc(I)c(Oc2ccc(O)c(I)c2)c(I)c1` the EC50 [2] was > 1000 nM.

With `CCCCNCCc1ccc(OCc2ccccc2)cc1` the EC50 [1] was > 1000 nM and the EC50 [2] was > 1000 nM.

`NCCc1ccc(OCc2ccc([N+](=O)[O-])cc2)cc1` showed an EC50 [1] of 64 nM and an EC50 [2] of 21.5 nM.

With `Cc1cc(C)cc(COc2ccc(CCN)cc2)c1` the EC50 [1] was 137 nM and the EC50 [2] was 98 nM.

In the case of `NCCc1ccc(Oc2ccc(O)cc2)cc1` [THYRONAMINE], the EC50 [2] is reported as 1000 nM.

With `NCCc1ccc(Oc2ccccc2)c(I)c1` the ED50 [4] was 30 µmol/kg, the EC50 [1] was 2.4 nM and the EC50 [2] was 35 nM. For the same compound, the Activity [3] was “Active”.

Work on `NCCc1ccc(OCc2ccccc2)cc1` yielded an EC50 [1] of 209 nM and an EC50 [2] of 168 nM.

`NCCc1ccc(Oc2ccccc2)cc1` showed an EC50 [1] of 38 nM and an EC50 [2] of 296 nM.

With `NCCc1ccc(OCc2ccc(C(F)(F)F)cc2)c(I)c1` the EC50 [1] was > 1000 nM and the EC50 [2] was 284 nM.

For `COc1cc(COc2ccc(CCN)cc2)cc(OC)c1`, the EC50 [1] was 333 nM and the EC50 [2] was 123 nM.

With `NCCc1ccc(Oc2cc(I)c(O)c(I)c2)c(I)c1` the EC50 [1] was > 1000 nM and the EC50 [2] was > 1000 nM.
